Measured values taken from ChEMBL document CHEMBL1629440, “Synthesis and pharmacological properties of novel hydrophilic 5-HT4 receptor antagonists” (Bioorg Med Chem, 2010).

How the values were obtained:
[1] = target: T1, 5-hydroxytryptamine receptor 4 (Homo sapiens, UniProt Q13639); assay: Antagonistic activity at human 5HT4 receptor expressed in HEK293 cells assessed as inhibition of 5-HT stimulated ADCY activity after 20 mins; type: functional, cell-based
Procedure, shortened: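 Membranes from HEK293 cells stably expressing human 5-HT4(b) at low level (400 fmol/mg). Adenylyl cyclase activity was stimulated by 1 µM 5-HT with 21 antagonist concentrations, 0.1 mM [α-32P]ATP, 4 mM MgCl2, 1 mM IBMX, GTP and ATP-regenerating system, 32 °C, 20 min. [32P]cAMP was isolated on Dowex/alumina columns. IC50 was fitted by non-linear regression and Kb calculated using 5-HT EC50.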

[2] = target: T1, 5-hydroxytryptamine receptor 4; assay: Displacement of [3H]GR113808 from human 5HT4 receptor expressed in HEK293 cells by liquid scintillation counting; type: cell-based
Procedure, shortened: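 Membranes from HEK293 line stably expressing human 5-HT4(b) at high level (5000 fmol/mg). Incubated with 0.3 nM [3H]GR113808 and 21 competitor concentrations in Tris-HCl pH 7.5, EDTA, EGTA, 2 mM MgCl2, ascorbate, 0.1% BSA, 100 µM GTP, room temperature 1 h. Filtered onto PEI-soaked filters, washed, scintillation counted. Ki derived from IC50 via Ki = IC50/(1+L/Kd).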

[3] = Lipophilicity, log D of the compound in octanol buffer at pH 7.4; type: physicochemical
Procedure, shortened: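 Distribution between octanol and aqueous buffer at pH 7.4. Both phases were diluted and ligand concentration in each measured by HPLC. Not determined where micelles formed.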

[4] = target: 5-hydroxytryptamine receptor 1A (Homo sapiens, UniProt P08908); assay: Binding affinity to 5HT1A receptor
[5] = target: Beta-2 adrenergic receptor (Homo sapiens, UniProt P07550); assay: Binding affinity to beta2 adrenergic receptor
[6] = target: Beta-3 adrenergic receptor (Homo sapiens, UniProt P13945); assay: Binding affinity to beta3 adrenergic receptor
[7] = target: Kappa-type opioid receptor (Homo sapiens, UniProt P41145); assay: Binding affinity to opioid receptor KOR
[8] = target: 5-hydroxytryptamine receptor 2B (Homo sapiens, UniProt P41595); assay: Binding affinity to 5HT2B receptor
[9] = Binding affinity to opioid receptor Sigma2
[10] = target: 5-hydroxytryptamine receptor 3A (Homo sapiens, UniProt P46098); assay: Binding affinity to 5HT3 receptor
[11] = target: Alpha-1A adrenergic receptor (Homo sapiens, UniProt P35348); assay: Binding affinity to alpha1A adrenergic receptor
[12] = target: Muscarinic acetylcholine receptor M2 (Homo sapiens, UniProt P08172); assay: Binding affinity to muscarinic acetylcholine receptor M2
[13] = target: Alpha-2B adrenergic receptor (Homo sapiens, UniProt P18089); assay: Binding affinity to alpha2B adrenergic receptor
[14] = target: 5-hydroxytryptamine receptor 2C (Homo sapiens, UniProt P28335); assay: Binding affinity to 5HT2C receptor
[15] = target: 5-hydroxytryptamine receptor 1E (Homo sapiens, UniProt P28566); assay: Binding affinity to 5HT1E receptor
[16] = target: Muscarinic acetylcholine receptor M1 (Homo sapiens, UniProt P11229); assay: Binding affinity to muscarinic acetylcholine receptor M1
[17] = target: 5-hydroxytryptamine receptor 2A (Homo sapiens, UniProt P28223); assay: Binding affinity to 5HT2A receptor
[18] = target: Beta-1 adrenergic receptor (Homo sapiens, UniProt P08588); assay: Binding affinity to beta1 adrenergic receptor
Histamine H4 receptor = Histamine H4 receptor (Homo sapiens, UniProt Q9H3N8); assay: Binding affinity to Histamine receptor H4
[19] = target: 5-hydroxytryptamine receptor 1D (Homo sapiens, UniProt P28221); assay: Binding affinity to 5HT1D receptor
D(1B) dopamine receptor = D(1B) dopamine receptor (Homo sapiens, UniProt P21918); assay: Binding affinity to dopamine receptor D5
Histamine H2 receptor = Histamine H2 receptor (Homo sapiens, UniProt P25021); assay: Binding affinity to Histamine receptor H2
[20] = target: Muscarinic acetylcholine receptor M5 (Homo sapiens, UniProt P08912); assay: Binding affinity to muscarinic acetylcholine receptor M5
[21] = target: Alpha-2A adrenergic receptor (Homo sapiens, UniProt P08913); assay: Binding affinity to alpha2A adrenergic receptor
[22] = Binding affinity to GABA receptor BDZ-site
[23] = target: 5-hydroxytryptamine receptor 6 (Homo sapiens, UniProt P50406); assay: Binding affinity to 5HT6 receptor
[24] = target: Delta-type opioid receptor (Homo sapiens, UniProt P41143); assay: Binding affinity to opioid receptor DOR
D(1A) dopamine receptor = D(1A) dopamine receptor (Homo sapiens, UniProt P21728); assay: Binding affinity to dopamine receptor D1
[25] = target: Muscarinic acetylcholine receptor M4 (Homo sapiens, UniProt P08173); assay: Binding affinity to muscarinic acetylcholine receptor M4
[26] = target: Alpha-2C adrenergic receptor (Homo sapiens, UniProt P18825); assay: Binding affinity to Alpha-2C adrenergic receptor
D(3) dopamine receptor = D(3) dopamine receptor (Homo sapiens, UniProt P35462); assay: Binding affinity to dopamine receptor D3
[27] = Binding affinity to GABA-A receptor muscimol site
[28] = target: Sigma non-opioid intracellular receptor 1 (Homo sapiens, UniProt Q99720); assay: Binding affinity to opioid receptor Sigma1
Histamine H1 receptor = Histamine H1 receptor (Homo sapiens, UniProt P35367); assay: Binding affinity to Histamine receptor H1
[29] = target: Muscarinic acetylcholine receptor M3 (Homo sapiens, UniProt P20309); assay: Binding affinity to muscarinic acetylcholine receptor M3
D(2) dopamine receptor = D(2) dopamine receptor (Homo sapiens, UniProt P14416); assay: Binding affinity to dopamine receptor D2
[30] = target: Sodium-dependent dopamine transporter (Homo sapiens, UniProt Q01959); assay: Binding affinity to DAT
Histamine H3 receptor = Histamine H3 receptor (Homo sapiens, UniProt Q9Y5N1); assay: Binding affinity to Histamine receptor H3
[31] = target: 5-hydroxytryptamine receptor 5A (Homo sapiens, UniProt P47898); assay: Binding affinity to 5HT5A receptor
Mu-type opioid receptor = Mu-type opioid receptor (Homo sapiens, UniProt P35372); assay: Binding affinity to opioid receptor MOR
[32] = target: Sodium-dependent serotonin transporter (Homo sapiens, UniProt P31645); assay: Binding affinity to SERT
[33] = target: Alpha-1B adrenergic receptor (Homo sapiens, UniProt P35368); assay: Binding affinity to Alpha-1B adrenergic receptor
[34] = target: 5-hydroxytryptamine receptor 7 (Homo sapiens, UniProt P34969); assay: Binding affinity to 5HT7 receptor
[35] = target: 5-hydroxytryptamine receptor 1B (Homo sapiens, UniProt P28222); assay: Binding affinity to 5HT1B receptor
[36] = target: Alpha-1D adrenergic receptor (Homo sapiens, UniProt P25100); assay: Binding affinity to Alpha-1D adrenergic receptor
D(4) dopamine receptor = D(4) dopamine receptor (Homo sapiens, UniProt P21917); assay: Binding affinity to dopamine receptor D4
[37] = target: T1, 5-hydroxytryptamine receptor 4; assay: Antagonistic activity at human 5HT4 receptor expressed in HEK293 cells; type: functional, cell-based
[38] = Half life in bovine plasma by HPLC; type: ADME, Bos taurus; details: cattle
Procedure, shortened: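 Ester incubated at 40 µM initial concentration in bovine plasma at 37 °C for up to 10 h. Aliquots were removed at intervals and H3PO4 added to release protein-bound drug. Parent ester and free-acid degradation product were quantified by HPLC, and half-life was calculated.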

T1 sequence (Q13639 whole entry): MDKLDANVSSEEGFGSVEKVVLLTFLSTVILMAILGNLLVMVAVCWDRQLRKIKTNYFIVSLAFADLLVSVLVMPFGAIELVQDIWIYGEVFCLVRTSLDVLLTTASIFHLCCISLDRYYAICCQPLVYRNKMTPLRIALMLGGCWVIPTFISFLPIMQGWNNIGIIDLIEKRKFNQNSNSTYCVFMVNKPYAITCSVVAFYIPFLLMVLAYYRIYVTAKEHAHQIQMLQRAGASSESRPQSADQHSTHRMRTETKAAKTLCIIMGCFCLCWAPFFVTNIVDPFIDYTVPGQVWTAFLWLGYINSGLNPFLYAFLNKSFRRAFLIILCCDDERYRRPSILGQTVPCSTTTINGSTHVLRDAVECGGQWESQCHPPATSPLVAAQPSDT
Sequence of 5-hydroxytryptamine receptor 1D (P28221 whole entry): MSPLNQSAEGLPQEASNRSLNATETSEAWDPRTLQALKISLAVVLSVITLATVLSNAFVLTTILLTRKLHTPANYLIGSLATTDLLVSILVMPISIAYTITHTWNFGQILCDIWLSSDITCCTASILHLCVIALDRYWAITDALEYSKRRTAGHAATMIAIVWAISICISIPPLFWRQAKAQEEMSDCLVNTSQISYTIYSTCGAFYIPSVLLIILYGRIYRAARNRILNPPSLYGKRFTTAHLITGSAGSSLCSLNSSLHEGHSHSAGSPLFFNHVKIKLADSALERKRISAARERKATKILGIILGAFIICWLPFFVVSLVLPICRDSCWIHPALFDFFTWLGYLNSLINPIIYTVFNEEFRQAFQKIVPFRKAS
Sequence of Muscarinic acetylcholine receptor M5 (P08912 whole entry): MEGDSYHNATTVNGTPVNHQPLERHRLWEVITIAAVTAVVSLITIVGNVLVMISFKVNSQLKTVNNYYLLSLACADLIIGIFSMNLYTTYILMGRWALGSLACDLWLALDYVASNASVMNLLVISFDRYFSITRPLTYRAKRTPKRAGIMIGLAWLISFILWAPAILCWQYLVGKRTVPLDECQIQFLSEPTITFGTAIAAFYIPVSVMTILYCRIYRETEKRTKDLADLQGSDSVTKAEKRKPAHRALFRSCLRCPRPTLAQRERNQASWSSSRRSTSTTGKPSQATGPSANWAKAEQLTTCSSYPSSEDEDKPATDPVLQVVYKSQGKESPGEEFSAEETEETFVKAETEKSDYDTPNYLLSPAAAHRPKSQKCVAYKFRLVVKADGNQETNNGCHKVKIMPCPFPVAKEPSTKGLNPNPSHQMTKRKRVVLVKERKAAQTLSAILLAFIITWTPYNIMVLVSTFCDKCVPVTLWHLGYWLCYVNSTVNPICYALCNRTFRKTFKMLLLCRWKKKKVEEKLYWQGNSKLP
Sequence of 5-hydroxytryptamine receptor 3A (P46098 whole entry): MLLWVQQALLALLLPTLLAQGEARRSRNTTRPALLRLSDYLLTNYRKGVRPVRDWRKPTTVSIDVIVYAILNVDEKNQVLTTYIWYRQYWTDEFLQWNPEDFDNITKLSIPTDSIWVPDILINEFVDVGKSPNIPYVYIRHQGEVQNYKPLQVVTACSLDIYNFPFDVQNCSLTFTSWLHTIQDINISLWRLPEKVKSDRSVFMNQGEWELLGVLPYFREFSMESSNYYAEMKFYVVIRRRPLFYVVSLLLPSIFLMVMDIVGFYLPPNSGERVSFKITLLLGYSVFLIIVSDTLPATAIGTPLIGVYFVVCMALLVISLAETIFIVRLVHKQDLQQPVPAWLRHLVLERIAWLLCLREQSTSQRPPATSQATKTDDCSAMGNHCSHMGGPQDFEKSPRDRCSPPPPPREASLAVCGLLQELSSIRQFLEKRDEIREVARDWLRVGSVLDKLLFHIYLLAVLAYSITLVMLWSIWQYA
Sequence of D(2) dopamine receptor (P14416 whole entry): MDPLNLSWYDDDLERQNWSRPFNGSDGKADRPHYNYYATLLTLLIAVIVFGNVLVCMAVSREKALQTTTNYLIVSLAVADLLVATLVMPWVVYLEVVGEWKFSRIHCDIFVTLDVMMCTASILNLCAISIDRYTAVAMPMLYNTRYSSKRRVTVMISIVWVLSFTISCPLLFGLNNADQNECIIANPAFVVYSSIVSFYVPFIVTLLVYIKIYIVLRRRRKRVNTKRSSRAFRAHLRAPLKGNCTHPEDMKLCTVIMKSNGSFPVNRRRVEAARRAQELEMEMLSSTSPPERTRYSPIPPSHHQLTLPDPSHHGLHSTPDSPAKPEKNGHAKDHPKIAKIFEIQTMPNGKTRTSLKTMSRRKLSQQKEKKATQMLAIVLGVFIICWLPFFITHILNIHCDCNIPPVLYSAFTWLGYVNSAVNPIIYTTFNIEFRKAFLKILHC
Sequence of Alpha-1D adrenergic receptor (P25100 whole entry): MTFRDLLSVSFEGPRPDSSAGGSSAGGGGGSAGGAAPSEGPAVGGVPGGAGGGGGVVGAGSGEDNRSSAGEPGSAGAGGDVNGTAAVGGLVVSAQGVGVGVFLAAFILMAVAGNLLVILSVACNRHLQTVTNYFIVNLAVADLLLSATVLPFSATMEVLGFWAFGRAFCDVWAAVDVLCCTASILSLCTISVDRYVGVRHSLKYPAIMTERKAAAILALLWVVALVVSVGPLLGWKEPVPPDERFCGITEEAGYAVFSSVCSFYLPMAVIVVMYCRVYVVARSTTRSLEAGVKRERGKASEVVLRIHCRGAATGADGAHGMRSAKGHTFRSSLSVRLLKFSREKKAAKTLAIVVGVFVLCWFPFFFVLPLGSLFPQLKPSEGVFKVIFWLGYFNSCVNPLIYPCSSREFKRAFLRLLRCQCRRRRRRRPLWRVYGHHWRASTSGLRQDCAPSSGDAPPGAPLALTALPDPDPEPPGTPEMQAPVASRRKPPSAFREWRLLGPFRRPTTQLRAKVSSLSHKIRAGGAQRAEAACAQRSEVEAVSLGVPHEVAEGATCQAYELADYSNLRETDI
Sequence of Mu-type opioid receptor (P35372 whole entry): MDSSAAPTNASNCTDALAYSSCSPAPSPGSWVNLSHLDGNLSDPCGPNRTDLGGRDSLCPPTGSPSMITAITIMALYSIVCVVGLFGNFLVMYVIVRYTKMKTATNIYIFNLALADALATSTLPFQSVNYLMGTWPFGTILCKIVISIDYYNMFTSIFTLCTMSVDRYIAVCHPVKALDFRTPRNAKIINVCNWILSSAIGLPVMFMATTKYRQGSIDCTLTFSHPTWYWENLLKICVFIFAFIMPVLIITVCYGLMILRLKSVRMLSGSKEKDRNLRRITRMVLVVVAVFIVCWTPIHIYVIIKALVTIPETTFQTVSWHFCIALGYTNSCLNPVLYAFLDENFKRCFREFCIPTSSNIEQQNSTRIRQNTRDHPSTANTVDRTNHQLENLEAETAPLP
Sequence of Sodium-dependent dopamine transporter (Q01959 whole entry): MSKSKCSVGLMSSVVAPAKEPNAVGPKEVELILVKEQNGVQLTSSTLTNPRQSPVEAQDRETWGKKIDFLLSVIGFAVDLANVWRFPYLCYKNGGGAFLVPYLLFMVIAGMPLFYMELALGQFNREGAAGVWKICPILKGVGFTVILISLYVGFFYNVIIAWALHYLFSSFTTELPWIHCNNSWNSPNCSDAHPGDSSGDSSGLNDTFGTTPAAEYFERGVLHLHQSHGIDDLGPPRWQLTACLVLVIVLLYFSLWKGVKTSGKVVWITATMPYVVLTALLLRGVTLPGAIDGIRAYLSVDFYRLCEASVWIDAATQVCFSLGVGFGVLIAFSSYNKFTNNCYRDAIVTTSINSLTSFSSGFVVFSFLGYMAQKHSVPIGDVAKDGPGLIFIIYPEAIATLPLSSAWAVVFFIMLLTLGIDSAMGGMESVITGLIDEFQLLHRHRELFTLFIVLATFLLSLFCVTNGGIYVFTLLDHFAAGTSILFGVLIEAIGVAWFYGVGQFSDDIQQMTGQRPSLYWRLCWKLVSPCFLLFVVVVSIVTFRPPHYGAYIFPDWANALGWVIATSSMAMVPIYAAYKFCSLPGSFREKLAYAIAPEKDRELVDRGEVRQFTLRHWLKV
Sequence of Alpha-2C adrenergic receptor (P18825 whole entry): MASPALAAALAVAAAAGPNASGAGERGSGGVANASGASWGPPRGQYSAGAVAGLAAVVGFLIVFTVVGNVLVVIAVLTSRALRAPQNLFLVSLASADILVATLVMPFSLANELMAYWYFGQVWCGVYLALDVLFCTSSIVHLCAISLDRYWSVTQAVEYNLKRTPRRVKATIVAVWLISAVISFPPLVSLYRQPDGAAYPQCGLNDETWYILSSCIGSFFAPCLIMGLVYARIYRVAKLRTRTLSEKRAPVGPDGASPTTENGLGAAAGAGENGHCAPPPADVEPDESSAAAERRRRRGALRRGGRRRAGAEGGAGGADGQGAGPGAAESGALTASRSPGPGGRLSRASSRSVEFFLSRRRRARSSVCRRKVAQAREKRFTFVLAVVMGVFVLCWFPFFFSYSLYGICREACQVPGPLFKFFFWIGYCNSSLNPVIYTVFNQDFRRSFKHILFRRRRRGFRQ
Sequence of Kappa-type opioid receptor (P41145 whole entry): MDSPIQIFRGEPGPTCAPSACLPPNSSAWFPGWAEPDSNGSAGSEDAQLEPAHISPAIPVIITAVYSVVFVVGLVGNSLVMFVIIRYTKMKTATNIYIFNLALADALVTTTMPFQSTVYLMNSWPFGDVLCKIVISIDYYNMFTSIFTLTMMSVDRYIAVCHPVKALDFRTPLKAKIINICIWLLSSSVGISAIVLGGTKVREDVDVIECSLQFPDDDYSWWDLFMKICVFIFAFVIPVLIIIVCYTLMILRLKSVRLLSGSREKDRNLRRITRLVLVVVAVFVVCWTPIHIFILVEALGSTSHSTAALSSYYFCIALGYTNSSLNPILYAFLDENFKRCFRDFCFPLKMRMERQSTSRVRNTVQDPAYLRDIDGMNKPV
Sequence of Sigma non-opioid intracellular receptor 1 (Q99720 whole entry): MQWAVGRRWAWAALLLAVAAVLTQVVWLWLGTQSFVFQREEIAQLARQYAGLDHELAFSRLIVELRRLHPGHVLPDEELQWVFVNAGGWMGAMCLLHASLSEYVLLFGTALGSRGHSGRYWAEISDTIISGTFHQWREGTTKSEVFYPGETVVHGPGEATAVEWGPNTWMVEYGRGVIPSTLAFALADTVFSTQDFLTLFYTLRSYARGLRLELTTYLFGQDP

CCCCN1CCC(CNC(=O)c2c3n(c4ccccc24)CCCO3)CC1 [PIBOSEROD] showed a pKb [1] of 9.26, a Ki [2] of 0.0525 nM and a logD [3] of 2.2.
In the case of O=C(O)CCN1CCC(CNC(=O)c2c3n(c4ccccc24)CCCO3)CC1, the pKb [1] is reported as 8.08, the Ki [2] is reported as 1.12 nM and the logD [3] is reported as -1.3.
In the case of O=C(O)CCCCCCCCCCCN1CCC(CNC(=O)c2c3n(c4ccccc24)CCCO3)CC1, the pKb [1] is reported as 8.97 and the Ki [2] is reported as 2.45 nM.
With O=C(O)CCCN1CCC(CNC(=O)c2c3n(c4ccccc24)CCCO3)CC1 the pKb [1] was 7.96, the Ki [2] was 2 nM and the logD [3] was -1.2.
In the case of COC(=O)CCCCCCCCCN1CCC(CNC(=O)c2c3n(c4ccccc24)CCCO3)CC1, the pKb [1] is reported as 9.33 and the Ki [2] is reported as 0.195 nM.
For COC(=O)CCCCCN1CCC(CNC(=O)c2c3n(c4ccccc24)CCCO3)CC1, the pKb [1] was 9.13, the Ki [4] was over 10 µM and the Ki [5] was over 10 µM. The Ki [6] was over 10 µM, the Ki [7] was over 10 µM and the Ki [8] was 0.316 µM. For the same compound, the pKi [9] was under 5, the Ki [10] was 2.51 µM and the Ki [11] was over 10 µM. For the same compound, the Ki [12] was 2.51 µM, the Ki [13] was 1.26 µM and the Ki [14] was over 10 µM. The Ki [15] was over 10 µM, the Ki [16] was over 10 µM and the Ki [17] was 6.31 µM. The Ki [18] was over 10 µM, the Ki [2] was 0.107 nM and the Ki (Histamine H4 receptor) was over 10 µM. It also gave a Ki [19] of 3.16 µM, a Ki (D(1B) dopamine receptor) of over 10 µM and a Ki (Histamine H2 receptor) of 3.16 µM. For the same compound, the Ki [20] was over 10 µM, the Ki [21] was over 10 µM and the pKi [22] was under 5. The Ki [23] was over 10 µM, the Ki [24] was over 10 µM and the Ki (D(1A) dopamine receptor) was over 10 µM. The logD [3] was 2.2, the Ki [25] was over 10 µM and the Ki [26] was over 10 µM. The Ki (D(3) dopamine receptor) was over 10 µM, the pKi [27] was under 5 and the Ki [28] was 0.398 µM. It also gave a Ki (Histamine H1 receptor) of 1.26 µM, a Ki [29] of over 10 µM and a Ki (D(2) dopamine receptor) of over 10 µM. It also gave a Ki [30] of over 10 µM, a Ki (Histamine H3 receptor) of over 10 µM and a Ki [31] of over 10 µM. The Ki (Mu-type opioid receptor) was over 10 µM, the Ki [32] was over 10 µM and the Ki [33] was over 10 µM. It also gave a Ki [34] of over 10 µM, a Ki [35] of over 10 µM and a Ki [36] of over 10 µM. The Ki (D(4) dopamine receptor) was over 10 µM.
Work on CC(C)(C)OC(=O)CN1CCC(CNC(=O)c2c3n(c4ccccc24)CCCO3)CC1 yielded a pKb [1] of 9.01 and a Ki [2] of 0.759 nM.
Compound O=C(O)CCCCN1CCC(CNC(=O)c2c3n(c4ccccc24)CCCO3)CC1 has a pKb [1] of 8.1, a Ki [2] of 2.04 nM and a logD [3] of -1.3.
O=C(O)c1ccc(CN2CCC(CNC(=O)c3c4n(c5ccccc35)CCCO4)CC2)cc1 gave a pKb [1] of 7.25 and a Ki [2] of 5.01 nM.
With O=C(O)CCCCCN1CCC(CNC(=O)c2c3n(c4ccccc24)CCCO3)CC1 the pKb [1] was 7.94, the Ki [4] was over 10 µM and the Ki [5] was over 10 µM. For the same compound, the Ki [6] was over 10 µM, the Ki [7] was over 10 µM and the Ki [8] was over 10 µM. It also gave a pKi [9] of under 5, a Ki [10] of over 10 µM and a Ki [11] of over 10 µM. For the same compound, the Ki [12] was over 10 µM, the Ki [13] was over 10 µM and the Ki [14] was over 10 µM. It also gave a Ki [15] of over 10 µM, a Ki [16] of over 10 µM and a Ki [17] of over 10 µM. For the same compound, the Ki [18] was over 10 µM, the Ki [2] was 1.55 nM and the Ki (Histamine H4 receptor) was over 10 µM. It also gave a Ki [19] of over 10 µM, a Ki (D(1B) dopamine receptor) of over 10 µM and a Ki (Histamine H2 receptor) of over 10 µM. For the same compound, the Ki [20] was over 10 µM, the Ki [21] was over 10 µM and the pKi [22] was under 5. The Ki [23] was over 10 µM, the Ki [24] was over 10 µM and the Ki (D(1A) dopamine receptor) was over 10 µM. The logD [3] was -1.3, the Ki [25] was over 10 µM and the Ki [26] was over 10 µM. It also gave a Ki (D(3) dopamine receptor) of over 10 µM, a pKi [27] of under 5 and a Ki (Histamine H1 receptor) of over 10 µM. It also gave a Ki [29] of over 10 µM, a Ki (D(2) dopamine receptor) of over 10 µM and a Ki [30] of over 10 µM. For the same compound, the Ki (Histamine H3 receptor) was over 10 µM, the Ki [31] was over 10 µM and the Ki (Mu-type opioid receptor) was over 10 µM. For the same compound, the Ki [32] was over 10 µM, the Ki [33] was over 10 µM and the Ki [34] was over 10 µM. The Ki [35] was over 10 µM, the Ki [36] was over 10 µM and the Ki (D(4) dopamine receptor) was over 10 µM.
Cn1cc(C(=O)OCC2CCN(CCNS(C)(=O)=O)CC2)c2ccccc21 gave a pKb [1] of 9.24 and a Ki [37] of 0.0741 nM.
In the case of O=C(CCCN1CCC(CNC(=O)c2c3n(c4ccccc24)CCCO3)CC1)OCc1ccccc1, the pKb [1] is reported as 9.85, the Ki [2] is reported as 0.0427 nM and the half-life [38] is reported as 20 min.
In the case of O=C(O)CN1CCC(CNC(=O)c2c3n(c4ccccc24)CCCO3)CC1, the pKb [1] is reported as 7.91, the Ki [2] is reported as 2.82 nM and the logD [3] is reported as -1.1.
